This passage reports Activity results from ChEMBL document CHEMBL1150050, “Antimutagenic agents from natural products” (J Nat Prod, 1992).

Each structure is given as a SMILES string. The source made the active and inactive calls. No cut-off for these calls is given here.

The subject of data set [1] is Salmonella typhimurium. As to the kind of experiment: Toxicity in Salmonella Typhimurium TA98 at 75 to 600 ug/plate after 48 to 72 hrs in presence of liver S-9 fraction. The format is organism-based. The following applies: salmonella enterica subsp. enterica serovar typhimurium. The gist of the method:
(§1)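 Toxicity plates were set up with bacteria, Ames S-9 preparation and test substance, with histidine in place of 2-aminoanthracene. They were mixed with top agar and incubated 48–72 h.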

Data set [2] deals with Salmonella typhimurium. As to the kind of experiment: Toxicity in Salmonella Typhimurium TA100 at 75 to 600 ug/plate after 48 to 72 hrs in presence of liver S-9 fraction. The format is organism-based. To be noted: salmonella enterica subsp. enterica serovar typhimurium. Put shortly: as §1
Data set [3] concerns Salmonella typhimurium. Nature of the data set: Toxicity in Salmonella Typhimurium TA100 at 75 to 300 ug/plate after 48 to 72 hrs in presence of liver S-9 fraction. The format is organism-based. To be noted: salmonella enterica subsp. enterica serovar typhimurium. The gist of the method:
as §1

For data set [4], the system named is Salmonella typhimurium. Nature of the data set: Antimutagenic activity in Salmonella Typhimurium TA98 assessed as inhibition of 2-aminoanthracene-induced mutation at 150 ug/plate after 48 to 72 hrs by Ames assay in presence of liver S-9 fraction. The format is functional, organism-based. The following applies: Salmonella enterica subsp. enterica serovar Typhimurium. The gist of the method: (§2)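 Bacteria were combined with Ames S-9 metabolic activation preparation, test substance in DMSO and 2-aminoanthracene at 2.5 μg/plate, mixed with top agar and incubated 48–72 h. Mutagenicity inhibition was assessed relative to 2-aminoanthracene.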

For data set [5], the system named is Salmonella typhimurium. As to the kind of experiment: Antimutagenic activity in Salmonella Typhimurium TA100 assessed as inhibition of ethyl methanesulfonate-induced mutation at 300 ug/plate after 48 to 72 hrs by Ames assay in presence of liver S-9 fraction. The format is functional, organism-based. The following applies: Salmonella enterica subsp. enterica serovar Typhimurium. Background: The Ames test detects mutagens through reverse mutation in bacteria.

For data set [6], the system named is Salmonella typhimurium. As to the kind of experiment: Antimutagenic activity in Salmonella Typhimurium TA98 assessed as inhibition of 2-aminoanthracene-induced mutation at 75 ug/plate after 48 to 72 hrs by Ames assay in presence of liver S-9 fraction. The format is functional, organism-based. The following applies: Salmonella enterica subsp. enterica serovar Typhimurium. Put shortly:
as §2

The test system of data set [7] is Salmonella typhimurium. Nature of the data set: Toxicity in Salmonella Typhimurium TA98 at 75 to 300 ug/plate after 48 to 72 hrs in presence of liver S-9 fraction. The format is organism-based. The following applies: salmonella enterica subsp. enterica serovar typhimurium. Put shortly: as §1
In data set [8] the test system is Salmonella typhimurium. Nature of the data set: Antimutagenic activity in Salmonella Typhimurium TA100 assessed as inhibition of ethyl methanesulfonate-induced mutation at 32 to 300 ug/plate after 48 to 72 hrs by Ames assay in presence of liver S-9 fraction. The format is functional, Salmonella enterica subsp. enterica serovar Typhimurium. Set-up: scale not given: the % may be the effect or the level left.

For `CC(C)=CCC/C(C)=C/Cc1cc(O)c(Br)cc1O` [CYMOPOL], the Activity entry in the data set on Salmonella typhimurium [1] and with Salmonella typhimurium [2] was “Toxic” each time.
In the case of `CC1(C)[C@@H](Br)CC[C@@]2(C)Oc3cc(Br)c(O)cc3C[C@@H]12` [CYMOBARBATOL], the Activity result is recorded as “Non-toxic” with Salmonella typhimurium [3], “Non-toxic” with Salmonella typhimurium [7] and 80% with Salmonella typhimurium [8]. In addition, the outcome with Salmonella typhimurium [4], with Salmonella typhimurium [5] and in the data set on Salmonella typhimurium [6] was Active.
On to `CC1(C)[C@@H](Br)CC[C@]2(C)Oc3cc(Br)c(O)cc3C[C@@H]12`, for which the values for the Activity result with Salmonella typhimurium [3], in the data set with Salmonella typhimurium [7] and in the data set on Salmonella typhimurium [8] were “Non-toxic”, “Non-toxic” and 80%, respectively. The outcome in the data set on Salmonella typhimurium [4], with Salmonella typhimurium [5] and with Salmonella typhimurium [6] was Active.
